Calls of active or inactive are those of the source. The calls are words filed in the database; no cut-off is given here.

The species named for experiment [1] is Cavia porcellus. Put plainly: Inhibitory activity against SRS-A release in guinea pig; 0.01-19 uM. In kind it is functional. In a few lines: (§1)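 Male Hartley guinea pigs were sensitized with ovalbumin (5 mg ip + 5 mg sc on day 1, 5 mg ip on day 4). About 400 mg chopped lung was preincubated with compound for 12 min at 37 °C in Tyrode's with 10 mM cysteine, then challenged with 20 μg/mL ovalbumin (final) for 0.25 h. SRS-A in ethanol-extracted supernatant was bioassayed on mepyramine-treated ileum against a rat SRS-A standard. Results are % inhibition versus vehicle, from 3-4 lungs.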

Experiment [2] deals with Cavia porcellus. Put plainly: Percent inhibition of bronchospasm in vivo at a dose of 12.5 mg/kg in guinea pig. Particulars: Bronchiole. In kind it is functional. In a few lines: (§2)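 Guinea pigs were sensitized with ovalbumin and used 3-4 weeks later. They were fasted and anesthetized with dialurethane ip. Compounds were given orally 2 h before challenge. Propranolol 1 mg/kg, indomethacin 5 mg/kg and mepyramine 2 mg/kg were given iv 15 min before a 0.5 min aerosol of 0.5% ovalbumin through the tracheal cannula. The rise in inflation pressure measured bronchoconstriction. Results are % inhibition, 4-5 animals per group.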

In experiment [3] the test system is Cavia porcellus. Put plainly: Effective oral dose required to inhibit bronchospasm in guinea pig. The format is functional. Particulars: Bronchiole. In a few lines:
as §2

Experiment [4] is filed under the species Cavia porcellus. Put plainly: Percent inhibition of SRS-A release in vitro at a dose of 10 uM in guinea pig. In kind it is functional. In a few lines:
as §1

The test system of experiment [5] is Cavia porcellus. Put plainly: Percent inhibition of bronchospasm administered intravenously at a dose of 5 mg/kg in guinea pig. In kind it is functional. Particulars: Bronchiole, route intravenous. An outline of the steps:
(§3)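 Ovalbumin-sensitized, anesthetized guinea pigs received iv propranolol 1 mg/kg, indomethacin 5 mg/kg and mepyramine 2 mg/kg, then a 0.5 min aerosol challenge with 0.5% ovalbumin 15 min later. The agent was given intravenously. The rise in inflation pressure was scored as % inhibition of bronchospasm.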

Experiment [6] has as its system Cavia porcellus. Nature of the experiment: Percent inhibition of bronchospasm in vivo for a dose of 5 mg/kg in guinea pig. The settings on record: Bronchiole, read-out: Inhibition. The format is functional. In a few lines: as §3
Experiment [7] has as its system Cavia porcellus. Nature of the experiment: Percent inhibition of bronchospasm in vivo at a dose of 25 mg/kg in guinea pig. The format is functional. Particulars: Bronchiole. In a few lines: as §2
Experiment [8] is filed under the species Cavia porcellus. Put plainly: Inhibitory activity against SRS-A release in guinea pig; 0.05-14 uM. The format is functional. In a few lines:
as §1

In experiment [9] the test system is Cavia porcellus. Put plainly: Effective oral dose required to inhibit bronchospasm in guinea pig; 0.9-12.8 mg/kg. The format is functional. The settings on record: Bronchiole. In a few lines: as §2
The species entered for experiment [10] is Cavia porcellus. Put plainly: Percent inhibition of SRS-A release in vitro at a dose of 3 uM in guinea pig. In kind it is functional. In a few lines: as §1
The species entered for experiment [11] is Cavia porcellus. Put plainly: Inhibitory activity against sulfidopeptide leukotriene release in guinea pig. The format is functional.
In experiment [12] the test system is Cavia porcellus. Put plainly: Percent inhibition of bronchospasm, when administered orally at a dose of 53 mg/kg in guinea pig. The format is functional. Particulars: Bronchiole, route oral. An outline of the steps: (§4)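 Male Hartley guinea pigs were sensitized with ovalbumin (5 mg ip plus 5 mg sc on day 1, 5 mg ip on day 4) and used 3-4 weeks later, fasted overnight and given dialurethane ip. They were dosed orally 2 h before challenge and given iv propranolol 1 mg/kg, indomethacin 5 mg/kg and mepyramine 2 mg/kg. Fifteen minutes later, 0.5% ovalbumin aerosol was delivered for 0.5 min via tracheal cannula. Read-out was increased inflation pressure, as mean % inhibition from 4-5 animals.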

The test system of experiment [13] is Cavia porcellus. Nature of the experiment: Percent inhibition of bronchospasm, when administered orally at a dose of 18 mg/kg in guinea pig. Particulars: Bronchiole, route oral. The format is functional. An outline of the steps:
as §4

Experiment [14] relates to Cavia porcellus. Put plainly: Percent inhibition of bronchospasm, when administered orally at a dose of 160 mg/kg to guinea pig. The format is functional. Particulars: Bronchiole, route oral. An outline of the steps: as §4
For experiment [15], the system named is Cavia porcellus. Nature of the experiment: Percent inhibition of bronchospasm in vivo at oral dose of 25 mg/kg in guinea pig.
The subject of experiment [16] is Cavia porcellus. Nature of the experiment: Percent inhibition of bronchospasm when administered at a dose of 1 mg/kg in guinea pig. Particulars: Bronchiole. In kind it is functional. In a few lines:
as §3

The subject of experiment [17] is Cavia porcellus. Put plainly: Percent inhibition of bronchospasm when administered at a dose of 2.5 mg/kg in guinea pig. In kind it is functional. Particulars: Bronchiole. In a few lines: as §3
Experiment [18] concerns Cavia porcellus. Put plainly: Percent inhibition of bronchospasm when administered at a dose of 5 mg/kg in guinea pig. In kind it is functional. The settings on record: Bronchiole. An outline of the steps:
as §3

The species entered for another experiment is Mus musculus. Put plainly: Compound was tested in vitro in cloned murine mast cell (MC-9) for the inhibition of production of leukotriene products at 50 uM concentration; No inhibition. In kind it is functional.
The species named for experiment [19] is Cavia porcellus. Put plainly: Compound was tested for th inhibition of SRS-A production in guinea pig lung. The format is functional. In a few lines:
(§5)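 Antigen-challenged lung fragments from sensitized guinea pigs were treated with 10 μM test agent or DMSO vehicle 12 min before challenge. Tyrode's contained 10 mM cysteine and 10 μM indomethacin. SRS-A in ethanol extracts was bioassayed on guinea pig ileum and given as units/g, mean ± SEM of 4 lungs. A paired t test compared treatment with vehicle.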

Another experiment is filed under the species Rattus norvegicus. Nature of the experiment: Compound was tested in vitro in rat polymorphonuclear leucocyte for the inhibition of production of leukotriene products at 50 uM concentration; No inhibition. The format is functional.
The test system of experiment [20] is Cavia porcellus. Nature of the experiment: Effective oral dose required to inhibit bronchospasm in guinea pig; 1.3-7.6 mg/kg. The format is functional. Particulars: Bronchiole. In a few lines: as §2
Experiment [21] is filed under the species Cavia porcellus. Nature of the experiment: Compound was tested for th inhibition of LTD4 production in guinea pig lung. In kind it is functional. In a few lines: (§6)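 Lung fragments pooled from four sensitized guinea pigs were challenged in 0.4 g aliquots with antigen, with 10 μM test agent or DMSO vehicle added 12 min before challenge. Tyrode's held 10 mM cysteine and 10 μM indomethacin. Ethanol extracts were pooled, solvent-partitioned and run on reverse-phase HPLC with UV 280 nm. LTD4 was quantified against an LTC4 standard curve (10-200 pmol) as pmol/g.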

The species named for experiment [22] is Cavia porcellus. Nature of the experiment: Production of LTD4 in guinea pig lung. The format is functional. An outline of the steps:
as §6

Experiment [23] is filed under the species Cavia porcellus. Put plainly: Production of SRS-A in guinea pig lung. In kind it is functional. In a few lines: as §5
For experiment [24], the species on record is Cavia porcellus. Nature of the experiment: Inhibitory activity against SRS-A release in guinea pig; 0.7-2 uM. In kind it is functional. An outline of the steps: as §1

Regarding `CCCCc1c([O-])c2cccnc2n(-c2ccccc2)c1=O.[Na+]`, the midpoint of inhibition in the experiment listed under Cavia porcellus [1], the IC50, lay at 0.24 µM. The compound further showed an inhibition in vivo at 12.5 mg/kg with Cavia porcellus [2] of 68%. For the same compound, the ED50 (as a rule, the midpoint of the dose-response relation) with Cavia porcellus [3] is 14 mg/kg. Also, testing at 10 µM in the experiment listed under Cavia porcellus [4] gave an inhibition of 56%.
`O=c1c(-c2ccccn2)c(O)c2cccnc2n1-c1ccccc1`: the inhibition in vivo at 12.5 mg/kg in the experiment with Cavia porcellus [2] came out at 42%. For the same compound, the inhibition (as a rule, the drop in the measured response relative to a control, in per cent) at 10 µM in the experiment listed under Cavia porcellus [4] came to 84%.
With `CCCc1c2c(c(O)c3c(=O)cc(C(=O)O)oc13)CCCC2` [PROXICROMIL], the inhibition in vivo at 5 mg/kg with Cavia porcellus [5] and with Cavia porcellus [6] was 0% each time.
In the case of `C#CCOc1c(CC#C)c(=O)n(-c2ccccc2)c2ncccc12`, the inhibition in vivo at 12.5 mg/kg in the experiment with Cavia porcellus [2] was 0%. Moreover, the inhibition at 10 µM in the experiment listed under Cavia porcellus [4] was 62%.
For `C=CCc1c(OC(C)=O)c2cccnc2n(-c2cccc(OC)c2)c1=O`, in that order: 32% and 84%.
In the experiment with Cavia porcellus [7], `C=CCc1c(O)c2cccnc2n(-c2ccccc2OC)c1=O` showed an inhibition in vivo at 25 mg/kg of 90%. Further, inhibition in the experiment filed under Cavia porcellus [8] was half-maximal at 0.98 µM (IC50). Also, the 50% effect level with Cavia porcellus [9] (ED50) was put at a dose of 3.7 mg/kg. The inhibition at 10 µM in the experiment listed under Cavia porcellus [4] is 69%.
In the experiment listed under Cavia porcellus [10], `C=CCc1c(OC(C)=O)c2cccnc2n(-c2ccc(OCc3ccccc3)cc2)c1=O` showed an inhibition at 3 µM of 23%.
For the compound `C=CCc1c(OC(C)=O)c2cccnc2n(-c2cccc(Cl)c2)c1=O`, the IC50 (in general, the concentration at which inhibition is half-maximal) in the experiment filed under Cavia porcellus [11] was approximately 1 µM. In the experiment with Cavia porcellus [3], this compound yielded an ED50 of 0.4 mg/kg. In the experiment filed under Cavia porcellus [4], this compound registered an inhibition at 10 µM of 60%.
The compound `Cn1c(=O)c2[nH]cnc2n(C)c1=O` [AMINOPHYLLINE] returned an inhibition in vivo at 53 mg/kg in the experiment with Cavia porcellus [12] of 55%. The compound further had an inhibition in vivo at 18 mg/kg in the experiment on Cavia porcellus [13] of 21%. For the same compound, the inhibition in vivo at 160 mg/kg in the experiment on Cavia porcellus [14] is 81%.
As for `CCCCc1c(OC(C)=O)c2cccnc2n(-c2ccc(F)cc2)c1=O`, the inhibition in vivo at 12.5 mg/kg in the experiment on Cavia porcellus [2] worked out at 34%. Further, in the experiment filed under Cavia porcellus [4], the inhibition at 10 µM worked out at 77%.
For `CCCCc1c(O)c2cccnc2n(-c2ccc(O)c(C(=O)OCC)c2)c1=O`, in that order: 0% and 65%.
As to `C=CCc1c(O)c2cccnc2n(-c2ccccc2)c1=O`, 10 µM produced 81% inhibition in the experiment filed under Cavia porcellus [4]. Also, the Inhibition (usually the drop in the measured response relative to a control, in per cent) with Cavia porcellus [15] stood at 85%.
`CCc1c(O)c2cccnc2n(-c2ccccc2)c1=O` came in with an inhibition in vivo at 12.5 mg/kg with Cavia porcellus [2] of 44%. In the experiment listed under Cavia porcellus [4], this compound yielded an inhibition at 10 µM of 74%.
In the experiment with Cavia porcellus [7], `CCCCc1c(OCCN(C)C)c2cccnc2n(-c2ccccc2)c1=O` gave an inhibition in vivo at 25 mg/kg of 84%. In the experiment on Cavia porcellus [2], this compound gave an inhibition in vivo at 12.5 mg/kg of 13%. In the experiment filed under Cavia porcellus [4], this compound had an inhibition at 10 µM of 0%.
For the compound `CCCc1c(OCC(O)COc2ccc3c(=O)cc(C(=O)O)oc3c2CCC)ccc(C(C)=O)c1O` (centres undefined) [FPL-55712], the inhibition in vivo at 1 mg/kg in the experiment with Cavia porcellus [16] is 32%. In the experiment on Cavia porcellus [17], this compound had an inhibition in vivo at 2.5 mg/kg of 57%. Also, the inhibition in vivo at 5 mg/kg in the experiment on Cavia porcellus [18] turned out to be 68%.
In the case of `C=CCc1c(OC(C)=O)c2cccnc2n(-c2ccccc2)c1=O`, the outcome in the experiment listed under Mus musculus and in the experiment listed under Rattus norvegicus was inactive. In addition, the Inhibition in the experiment listed under Cavia porcellus [19] was 69%; in the experiment filed under Cavia porcellus [21], 70%. The same compound returned an ED50 in the experiment with Cavia porcellus [20] of 2.9 mg/kg. Moreover, the LTD4 production at 10 µM in the experiment listed under Cavia porcellus [22] was determined as 25 pmol/g. This compound also gave an inhibition in vivo at 12.5 mg/kg with Cavia porcellus [2] of 84%. The SRS-A release at 10 µM in the experiment filed under Cavia porcellus [23] is 9.3 units/g. For the same compound, in the experiment listed under Cavia porcellus [4], the inhibition at 10 µM was 73%. Besides, half-maximal inhibition in the experiment filed under Cavia porcellus [24] (IC50) required 1.1 µM.
For the compound `O=c1c(CCc2ccccn2)c(O)c2cccnc2n1-c1ccccc1`, the inhibition in vivo at 12.5 mg/kg in the experiment on Cavia porcellus [2] was 5%. This compound also registered an inhibition at 10 µM in the experiment filed under Cavia porcellus [4] of 58%.

The values are drawn from ChEMBL document CHEMBL1124002, “Antiallergy agents. 1. Substituted 1,8-naphthyridin-2(1H)-ones as inhibitors of SRS-A release” (J Med Chem, 1988).
